APOBEC3G inh: blocks human APOBEC3G single-stranded DNA deamination | Q9HC16 | recombinant A3G, ssDNA deamination FAM/TAMRA fluorescence | inhibition, % at 20 µM | actives 0.28% (n = 330,000);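 active = inhibition of at least 40% at 20 µM, with no more than 30% in the related APOBEC3A deaminase screen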
Arr AP2 block: blocks beta-arrestin peptide binding to AP2 adaptin; AID 504490; actives 0.31% (n = 340,000); FITC-arrestin peptide / GST-AP2 beads, flow cytometry; AP2 beta2 appendage carries R879A mutation; inhibition, % at 10 µM;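 active = inhibition above a set limit, near 3 SD of compounds lacking own fluorescence, cut at about 54% in these data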
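System: GST-AP2 R879A glutathione beads. Medium: PBS with 0.05% Tween 20 and 0.1% BSA. Also added: FITC-arrestin peptide, 50 nM. Incubation: 12 min plus 1 h, RT. Measured by: high-throughput flow cytometry of beads, ex 488, em 535 nm. Evaluation: percent drop in bead-associated FITC signal.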
APOBEC3A inh: blocks human APOBEC3A ssDNA deamination | P31941 | recombinant A3A, FAM/TAMRA ssDNA deamination fluorescence | inhibition, % at 20 µM | actives 0.41% (n = 330,000) | AID 493011;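 active = at least 40% inhibition at 20 µM here, with at most 30% in a related deaminase screen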
Target sequence (P31941 whole entry, looked up): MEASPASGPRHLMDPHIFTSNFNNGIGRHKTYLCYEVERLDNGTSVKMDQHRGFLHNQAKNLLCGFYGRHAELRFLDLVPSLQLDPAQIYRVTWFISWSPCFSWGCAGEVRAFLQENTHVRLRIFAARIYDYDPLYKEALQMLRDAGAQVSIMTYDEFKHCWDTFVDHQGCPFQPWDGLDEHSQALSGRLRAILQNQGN
PolyA inh: blocks polyadenylation in yeast reporter cells; S. cerevisiae SKY197-pL101 polyadenylation reporter, beta-gal luminescence; efflux-impaired pdr1/pdr3 knockout yeast; score 100 = 6 SD above DMSO; activity score, % at 12 µM; actives 0.02% (n = 300,000);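 active = lowest replicate activity score at least 50, where 100 means six control SD above control mean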;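 note: yeast exposed to compound for 9 h at 30 °C; higher score means more reporter readthrough which indicates perturbed polyadenylation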
UCH37 inh: blocks the human deubiquitinase UCH37. actives 0.33% (n = 330,000). purified proteasome/UCH37, Ub-AMC cleavage fluorescence. Q9Y5K5. inhibition, % (test concentration not listed);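 active = mean inhibition over replicate wells above about 20%, limit read from the data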
Target sequence (Q9Y5K5 whole entry, looked up): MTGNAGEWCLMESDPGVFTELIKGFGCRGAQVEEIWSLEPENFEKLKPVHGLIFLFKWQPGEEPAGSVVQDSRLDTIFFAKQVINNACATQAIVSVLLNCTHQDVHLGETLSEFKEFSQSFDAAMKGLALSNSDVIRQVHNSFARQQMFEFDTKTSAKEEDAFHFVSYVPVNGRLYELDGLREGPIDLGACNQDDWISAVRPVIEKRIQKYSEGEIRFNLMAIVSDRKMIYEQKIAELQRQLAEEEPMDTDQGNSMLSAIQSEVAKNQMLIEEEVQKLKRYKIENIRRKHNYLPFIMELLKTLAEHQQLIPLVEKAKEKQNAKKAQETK
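Material: Human UCH37 enzyme supplied as purified proteasome complex | Schedule: 30 min preincubation with enzyme, 25 min cleavage at room temperature | Detection: AMC fluorescence 355/460 nm | Measure: % inhibition of Ub-AMC cleavage fluorescence | Controls: Wells without proteasome as full block, compound-free enzyme plus substrate as uninhibited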
AHR act: human AHR activation; P35869; AHR-responsive luciferase reporter cells, luminescence; activation, % at 5 µM; actives 2.5% (n = 320,000); in the data active = activation above about 47%
Numbers stand for hits; i = inactive; nt = no result shown. Most compounds without a hit are left out; they make up all but 3.4% or so of the library.

SMILES	APOBEC3G inh	Arr AP2 block	APOBEC3A inh	PolyA inh	UCH37 inh	AHR act
COc1ccc(OCC(=O)NN=C/C(C)=C/c2ccco2)c(Br)c1	nt	nt	nt	nt	i	nt
C=C(C)Cn1c(SCC(=O)NN=Cc2c(O)ccc3ccccc23)nc2ccccc2c1=O	nt	nt	nt	nt	i	nt
Cc1c(C)c2c(C)nn(-c3ccccc3)c2[nH]c1=O	i	i	i	i	i	96
CSc1nc2c(c(=O)[nH]1)C(c1ccncc1)C(C(=O)OC(C)C)=C(C)N2 (configuration not stated)	i	i	i	i	i	51
CCCOc1ccccc1N/C(N)=N/c1nc(C)cc(C)n1	i	i	i	i	i	56
COc1ccc(NC(=O)c2cc(C(C)C)on2)c(OC)c1	i	i	i	i	i	i
COc1cccc(NC(=S)NCc2ccncc2)c1	i	i	i	i	i	i
Cc1ccc(NC(=O)C2=C(O)c3sccc3N(C)S2(=O)=O)cc1	i	i	i	i	i	i
COc1ccc(OCC(=O)NN=C(C)c2cccs2)cc1	nt	nt	nt	nt	i	nt
N#Cc1ccccc1OCC(=O)Nc1nnc(C2CC2)s1	i	i	i	nt	i	64.4
CCN(CC)CCn1c(N=Cc2cc(Br)ccc2O)nc2ccccc21	nt	nt	nt	nt	i	nt
COc1ccccc1/C=N\Nc1cn[nH]c(=O)c1Cl	i	i	i	i	nt	47.9
CCn1nc(C)c(C=NNC(=O)Cc2ccc(Cl)cc2)c1C	nt	nt	nt	nt	i	nt
O=C(Cc1c[nH]c2ccccc12)NN=Cc1ccccc1O	nt	nt	nt	nt	i	nt
O=C(Nc1ccc2c(c1)OCO2)N1CCCC1	i	i	i	i	i	70
O=C(CSc1ncccn1)N1CCN(C(=O)CSc2ncccn2)CC1	i	i	i	i	i	i
CC1CCc2c(sc(Nc3nc4c(F)cccc4s3)c2C(N)=O)C1 (configuration not stated)	i	i	i	i	i	56
Cc1[nH]n(-c2ccccc2)c(=O)c1C=NNC(=O)c1cccc(F)c1	nt	nt	nt	nt	i	nt
O=C(NC(=NO)c1ccccc1)Nc1ccc(Cl)cc1	nt	nt	nt	nt	i	nt
Cc1cc(CNC(=O)Nc2ccc3c(c2)OCO3)nn1C	i	i	i	nt	i	i
COCC(=O)Nc1c(C(=O)Nc2cccc(OC)c2)oc2ccccc12	i	i	i	i	i	70
CC(=NO)C(=O)Nc1ccccc1	nt	nt	nt	nt	i	nt
Fc1ccccc1NC(=S)N/N=C/c1ccccc1Br	i	i	i	i	nt	123.8
N#Cc1c(NC(=O)c2ccc(Cn3cc(Br)cn3)o2)sc2c1CCCCC2	i	i	i	i	i	48
Nc1n[nH]c(-c2ccc(Br)cc2)c1Cl	i	i	i	i	i	61.7
SMILES	APOBEC3G inh	Arr AP2 block	APOBEC3A inh	PolyA inh	UCH37 inh	AHR act
Cc1cc(C)nc(/N=C(\N)Nc2ccc3c(c2)OCCO3)n1	i	i	i	i	nt	72
COc1ccc(-c2cn3ccc4ccccc4c3n2)cc1	i	i	i	i	i	48
CCOC(=O)C1=C(O)/C(=C/c2ccc(-c3ccccc3C(=O)O)o2)SC1=Nc1ccc(OC)cc1	nt	i	nt	nt	23.5	nt
COc1cccc(C=NNc2ccc(S(=O)(=O)Nc3ccccc3C(=O)O)cc2[N+](=O)[O-])c1O	nt	nt	nt	nt	i	nt
O=C(NC(=S)Nc1ccc2c(c1)OCO2)c1ccc(Cl)cc1	i	i	i	i	i	53
CCC(=O)NN=c1sc2ccccc2n1C	nt	nt	nt	nt	i	nt
COc1ccc(CN2CCc3ccccc3C2)c(OC)c1	i	i	i	i	i	i
Cc1onc(-c2ccccc2Cl)c1C(=O)NCC1CCCO1 (configuration not stated)	i	i	i	i	i	i
COc1ccc(C=NNc2cn[nH]c(=O)c2Cl)cc1	nt	nt	nt	nt	i	nt
O=C(Nc1ccc(Cl)cc1C(=O)Nc1ccc(Br)cn1)c1ccco1	i	i	i	i	i	61
Cc1ccccc1Cn1cc(NC(=O)c2cc(-c3ccco3)on2)cn1	i	i	i	i	i	57
CC1CCCC/C1=N\NC(=S)Nc1ccccc1 (configuration not stated)	i	i	i	i	nt	60
CC(=O)SC(C[N+](=O)[O-])c1cn(C(C)=O)c2ccccc12 (configuration not stated)	i	i	i	i	nt	63
COc1ccccc1/C=C/C(=O)N1CCC(c2ccccc2)C1 (configuration not stated)	i	i	i	i	i	66
Cc1cccc(N(C(=O)c2snc(C(N)=O)c2N)C(C(=O)NCC2CCCO2)c2c[nH]c3ccccc23)c1 (configuration not stated)	i	i	i	i	i	i
CCOC(=O)C1=C(Cc2ccc(OC)cc2)C(=O)c2ccccc2C1=O	nt	55	nt	nt	i	nt
O=C(CN1CCCCC1)NN=Cc1ccc(Cl)cc1	nt	nt	nt	nt	i	nt
CCOC(=O)c1c(C)[nH]c(C)c1C(=O)CSc1nc2ccccc2[nH]1	i	i	i	i	i	59
COc1ccc(-c2nc(-c3ccc(Br)o3)no2)cc1	i	i	i	i	i	i
Cc1ccc(C(=O)c2no[n+]([O-])c2C(=O)c2ccc(C)cc2)cc1	i	i	i	99.6	i	i
CC(=NNC(=O)c1ccoc1C)c1cccc(NC(=O)C(F)(F)F)c1	nt	nt	nt	nt	i	nt
CC(C)c1nnc(NC(=O)c2cccs2)s1	i	i	i	i	i	53
Nc1nc(-c2ccc(Cl)cc2)nnc1-c1ccc(Br)cc1	i	i	i	i	i	i
COCCN1Cc2cccc(C(=O)Nc3cc(OC)ccc3OC)c2C1=O	i	i	i	i	i	48
CCOc1ccc(S(=O)(=O)/N=C(/Nc2ccc(C(C)=O)cc2)c2ccccc2)cc1	i	i	i	nt	i	64.7
SMILES	APOBEC3G inh	Arr AP2 block	APOBEC3A inh	PolyA inh	UCH37 inh	AHR act
CCOc1ccc(OCC)c(NC(=O)C2CCN(c3nn4c(=O)cc(C)nc4s3)CC2)c1	i	i	i	i	23	i
COc1cc(/C=C2\N=C(c3ccccc3)OC2=O)ccc1OCc1c(C)no[n+]1[O-]	i	i	i	i	i	i
COc1cc(S(=O)(=O)N2CCOCC2)ccc1NC(=O)CSc1nnc(N)s1	i	i	i	i	30	i
C(=C\c1nnc2c3ccccc3ncn12)/c1ccccc1	nt	i	nt	i	i	67.4
Cn1cc(/C=C2/SC(=O)N(CC(=O)Nc3ccc4c(c3)OCO4)C2=O)c2ccccc21	i	i	i	i	i	i
Cc1cccc(C(=O)ON=C(c2ccccc2)c2cccnc2)c1	nt	nt	nt	nt	i	nt
Cn1c(NCc2ccccc2Cl)nc2ccccc21	i	i	i	i	i	77
Cc1ccc(C(=O)Nc2cccnc2)cc1S(=O)(=O)N1CCCC1	i	i	i	i	i	53.7
Fc1ccc(NN=C2CCSc3sccc32)c(F)c1	nt	nt	nt	nt	i	nt
CN(C)c1ccc(C=NNC(=O)CN(c2ccccc2Cl)S(C)(=O)=O)cc1Br	nt	nt	nt	nt	i	nt
C/C(C=NN1CCN(Cc2ccccc2)CC1)=C\c1ccccc1	nt	nt	nt	nt	i	nt

From PubChem
